# Measurements reported in ChEMBL document CHEMBL3351932, “Discovery of BI 207524, an indole diamide NS5B thumb pocket 1 inhibitor with improved potency for the potential treatment of chronic hepatitis C virus infection” (J Med Chem, 2014).
# Legend:
# Hepatitis C virus [1] = experiment: Antiviral activity against Hepatitis C virus genotype 1b assessed as shift in EC50 by cell-based replicon assay in presence of 40% human serum; assay type: functional, Hepacivirus hominis
# [2] = Lipophilicity, log D of the compound at pH 7.4; assay type: physicochemical; settings: buffer
# [3] = Cytotoxicity against human HuH7 cells assessed as cell viability by MTT assay; assay type: cell-based; settings: Huh-7 cells, read-out: TC50 (the source's name)
# [4] = Inhibition of HCV full-length NS5B polymerase; set-up: species or system Hepacivirus hominis
# In short: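 Polymerase inhibition with full-length NS5B enzyme in a biochemical assay; IC50 averaged from duplicate measurements, at least two determinations.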
# [5] = Inhibition of recombinant Hepatitis C virus genotype 1b Con1 NS5B RNA dependent RNA polymerase delta21; set-up: species or system Hepatitis C virus subtype 1b
# In short: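 Biochemical polymerase assay with C-terminally truncated genotype 1b NS5B∆21; IC50 taken as mean of duplicates.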
# [6] = Plasma protein binding in human; assay type: ADME, cell-free; settings: read-out: PPB (converted)
# [7] = Dissociation constant, pKa of the compound; assay type: physicochemical
# In short: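 pKa derived from pH titration curves.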
# Cytochrome P450 2D6 = Cytochrome P450 2D6 (Homo sapiens, UniProt P10635); experiment: Inhibition of CYP2D6 (unknown origin); assay type: ADME
# Cytochrome P450 1A2 = biological target: T1, Cytochrome P450 1A2 (Homo sapiens, UniProt P05177); experiment: Inhibition of CYP1A2 (unknown origin); assay type: ADME
# T1 sequence (P05177 whole entry): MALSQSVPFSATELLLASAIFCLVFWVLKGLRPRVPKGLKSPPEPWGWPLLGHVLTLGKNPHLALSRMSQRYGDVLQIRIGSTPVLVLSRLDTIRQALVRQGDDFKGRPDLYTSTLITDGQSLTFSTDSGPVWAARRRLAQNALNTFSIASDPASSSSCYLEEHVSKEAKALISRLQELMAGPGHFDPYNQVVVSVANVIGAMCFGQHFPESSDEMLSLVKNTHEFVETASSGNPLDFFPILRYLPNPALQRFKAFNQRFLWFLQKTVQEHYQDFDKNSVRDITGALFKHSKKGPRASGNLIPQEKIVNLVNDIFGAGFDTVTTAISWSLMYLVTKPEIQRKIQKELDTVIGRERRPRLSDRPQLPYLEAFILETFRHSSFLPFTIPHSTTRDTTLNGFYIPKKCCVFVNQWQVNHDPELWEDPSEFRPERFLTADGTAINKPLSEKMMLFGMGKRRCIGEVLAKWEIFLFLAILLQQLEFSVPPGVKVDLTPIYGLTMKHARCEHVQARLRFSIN
# [8] = Oral bioavailability in monkey at 10 mg/kg; assay type: ADME, organism-based, Macaca mulatta; settings: rhesus monkey, in vivo
# In short: (§1)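 Single-compound oral PK after overnight fast; 10 mg/kg given as suspension in 0.5% methylcellulose and 0.3% Tween-80, with or without 1% NMP as added solubilizer; N=3 per dose and route. Plasma kept on ice, centrifuged at 4°C, stored near -20°C, extracted by solid phase, quantified by HPLC-UV or LC/MS against blank-plasma standards (LOQ 7 ng/mL); non-compartmental analysis.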
# [9] = AUC in rat at 10 mg/kg, po; assay type: ADME, organism-based; set-up: dose 10 mg/kg, route oral; settings: plasma; in short: as §1
# [10] = Permeability across apical at pH6 to basolateral side at pH 7.4 in human Caco2 cells; assay type: ADME, cell-based; settings: Caco-2, pH 6, read-out: permeability
# In short: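 Caco-2 monolayer permeability measured apical to basolateral, apical side at pH 6.0 and basolateral at pH 7.4.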
# Cytochrome P450 2C9 = Cytochrome P450 2C9 (Homo sapiens, UniProt P11712); experiment: Inhibition of CYP2C9 (unknown origin); assay type: ADME
# [11] = Cardiotoxicity in guinea pig papillary muscles assessed as action potential duration at 90% repolarization
# [12] = Plasma concentration in rat at 4 mg/kg, po cassette dosing after 2 hrs; assay type: ADME, organism-based; set-up: dose 4 mg/kg, route oral
# In short: (§2)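 Cassette screen: mixture of 4 compounds, each at 4 mg/kg, dosed orally to 2 rats; plasma sampled at 1 h and 2 h, solid-phase extracted and quantified by HPLC-UV or LC/MS against calibration standards in blank plasma (LOQ 7 ng/mL).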
# [13] = biological target: Voltage-gated inwardly rectifying potassium channel KCNH2 (Homo sapiens, UniProt Q12809); experiment: Inhibition of human ERG channel at 0.8 uM
# [14] = AUC in dog at 10 mg/kg, po; assay type: ADME, organism-based, Canis lupus familiaris; set-up: dose 10 mg/kg, route oral; settings: plasma; in short: as §1
# [15] = Mean residence time in monkey at 10 mg/kg, po; assay type: ADME, organism-based, Macaca mulatta; set-up: dose 10 mg/kg, route oral; settings: rhesus monkey, in vivo; in short: as §1
# [16] = Inhibition of Hepatitis C virus genotype 1b Con1 NS5B RNA dependent RNA polymerase activity using Bright-Glo luciferase substrate by cell-based 1b luciferase reporter assay; set-up: species or system Hepatitis C virus (isolate Con1)
# In short: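 Cell-based genotype 1b luciferase reporter replicon assay; EC50 determined in duplicate, values averaged over at least two determinations.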
# [17] = Oral bioavailability in dog at 10 mg/kg; assay type: ADME, organism-based, Canis lupus familiaris; settings: in vivo; in short: as §1
# [18] = Clearance in rat at 2 mg/kg, iv; assay type: ADME, organism-based; set-up: dose 2 mg/kg, route intravenous; settings: in vivo
# In short: (§3)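 Fasted animals dosed IV by bolus at 2 mg/kg in 70% PEG-400:30% water; N=3 per dose and route. Plasma separated at 4°C, stored near -20°C, solid-phase extracted, assayed by HPLC-UV or LC/MS with blank-plasma calibration (r2 > 0.99, LOQ 7 ng/mL); parameters from non-compartmental analysis.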
# [19] = Cmax in rat at 10 mg/kg, po; assay type: ADME, organism-based; set-up: dose 10 mg/kg, route oral; settings: in vivo; in short: as §1
# Cytochrome P450 2C19 = Cytochrome P450 2C19 (Homo sapiens, UniProt P33261); experiment: Inhibition of CYP2C19 (unknown origin); assay type: ADME
# Hepatitis C virus [20] = experiment: Antiviral activity against Hepatitis C virus genotype 1a by cell-based replicon assay; assay type: functional, Hepacivirus hominis; settings: subtype 1a
# [21] = Half life in human liver microsomes; assay type: ADME
# [22] = Inhibition of calf thymus DNA-dependent RNA polymerase; set-up: species or system Bos taurus
# [23] = Mean residence time in dog at 10 mg/kg, po; assay type: ADME, organism-based, Canis lupus familiaris; set-up: dose 10 mg/kg, route oral; settings: in vivo; in short: as §1
# [24] = Cmax in monkey at 10 mg/kg, po; assay type: ADME, organism-based, Macaca mulatta; set-up: dose 10 mg/kg, route oral; settings: rhesus monkey, in vivo; in short: as §1
# [25] = Cmax in dog at 10 mg/kg, po; assay type: ADME, organism-based, Canis lupus familiaris; set-up: dose 10 mg/kg, route oral; settings: in vivo; in short: as §1
# Hepatitis C virus [26] = experiment: Antiviral activity against Hepatitis C virus genotype 1b by cell-based replicon assay; assay type: functional, Hepacivirus hominis
# [27] = AUC in monkey at 10 mg/kg, po; assay type: ADME, organism-based, Macaca mulatta; set-up: dose 10 mg/kg, route oral; settings: rhesus monkey, plasma; in short: as §1
# [28] = Mean residence time in rat at 10 mg/kg, po; assay type: ADME, organism-based; set-up: dose 10 mg/kg, route oral; settings: in vivo; in short: as §1
# Rhesus monkey [29] = experiment: Volume of distribution at steady state in monkey at 2 mg/kg, iv; assay type: ADME, organism-based, Macaca mulatta; set-up: dose 2 mg/kg, route intravenous; settings: in vivo; in short: as §3
# [30] = Permeability across apical to basolateral side in human Caco2 cells; assay type: ADME, cell-based; settings: Caco-2, read-out: permeability
# [31] = Ratio of drug level in rat liver to plasma after 6 hrs; assay type: ADME, cell-free
# Salmonella typhimurium = experiment: Mutagenic activity in Salmonella typhimurium by Ames test; assay type: toxicity, organism-based; settings: salmonella enterica subsp. enterica serovar typhimurium
# In short: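 Ames test run with and without metabolic activation at doses up to maximum solubility.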
# Cytochrome P450 3A4 = Cytochrome P450 3A4 (Homo sapiens, UniProt P08684); experiment: Inhibition of CYP3A4 (unknown origin); assay type: ADME
# [32] = Oral bioavailability in rat at 10 mg/kg; assay type: ADME, organism-based; settings: in vivo; in short: as §1
# [33] = Plasma concentration in rat at 4 mg/kg, po cassette dosing after 1 hr; assay type: ADME, organism-based; set-up: dose 4 mg/kg, route oral; in short: as §2
# [34] = Half life in rat at 2 mg/kg, iv; assay type: ADME, organism-based; set-up: dose 2 mg/kg, route intravenous; settings: in vivo; in short: as §3
# Rhesus monkey [35] = experiment: Clearance in monkey at 2 mg/kg, iv; assay type: ADME, organism-based, Macaca mulatta; set-up: dose 2 mg/kg, route intravenous; settings: in vivo; in short: as §3
# Rhesus monkey [36] = experiment: Half life in monkey at 2 mg/kg, iv; assay type: ADME, organism-based, Macaca mulatta; set-up: dose 2 mg/kg, route intravenous; settings: in vivo; in short: as §3
# [37] = Half life in rat liver microsomes; assay type: ADME
# Canis familiaris = experiment: Cardiotoxicity in dog assessed as electrocardiographic parameters up to 200 mg/kg; assay type: toxicity, organism-based, Canis lupus familiaris; set-up: dose 200 mg/kg; settings: in vivo
# [38] = Clearance in dog at 2 mg/kg, iv; assay type: ADME, organism-based, Canis lupus familiaris; set-up: dose 2 mg/kg, route intravenous; settings: in vivo; in short: as §3
# [39] = Half life in dog at 2 mg/kg, iv; assay type: ADME, organism-based, Canis lupus familiaris; set-up: dose 2 mg/kg, route intravenous; settings: in vivo; in short: as §3
# [40] = Volume of distribution at steady state in dog at 2 mg/kg, iv; assay type: ADME, organism-based, Canis lupus familiaris; set-up: dose 2 mg/kg, route intravenous; settings: in vivo, read-out: Vdss; in short: as §3
# [41] = Volume of distribution at steady state in rat at 2 mg/kg, iv; assay type: ADME, organism-based; set-up: dose 2 mg/kg, route intravenous; settings: in vivo, read-out: Vdss; in short: as §3
# Sequence of Cytochrome P450 2D6 (P10635 whole entry): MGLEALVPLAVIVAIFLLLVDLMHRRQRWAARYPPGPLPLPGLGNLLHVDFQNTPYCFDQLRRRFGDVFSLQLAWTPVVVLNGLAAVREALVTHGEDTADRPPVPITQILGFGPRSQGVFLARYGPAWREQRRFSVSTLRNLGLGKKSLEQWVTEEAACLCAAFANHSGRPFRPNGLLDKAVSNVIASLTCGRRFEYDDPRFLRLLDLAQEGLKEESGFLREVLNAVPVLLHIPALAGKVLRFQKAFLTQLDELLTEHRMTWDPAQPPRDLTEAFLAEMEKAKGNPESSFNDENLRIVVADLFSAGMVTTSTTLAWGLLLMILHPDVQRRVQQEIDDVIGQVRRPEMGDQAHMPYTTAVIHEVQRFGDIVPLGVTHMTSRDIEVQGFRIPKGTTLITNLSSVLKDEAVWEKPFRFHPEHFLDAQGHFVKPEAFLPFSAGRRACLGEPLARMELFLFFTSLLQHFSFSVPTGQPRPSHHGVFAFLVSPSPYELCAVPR
# Sequence of Cytochrome P450 2C9 (P11712 whole entry): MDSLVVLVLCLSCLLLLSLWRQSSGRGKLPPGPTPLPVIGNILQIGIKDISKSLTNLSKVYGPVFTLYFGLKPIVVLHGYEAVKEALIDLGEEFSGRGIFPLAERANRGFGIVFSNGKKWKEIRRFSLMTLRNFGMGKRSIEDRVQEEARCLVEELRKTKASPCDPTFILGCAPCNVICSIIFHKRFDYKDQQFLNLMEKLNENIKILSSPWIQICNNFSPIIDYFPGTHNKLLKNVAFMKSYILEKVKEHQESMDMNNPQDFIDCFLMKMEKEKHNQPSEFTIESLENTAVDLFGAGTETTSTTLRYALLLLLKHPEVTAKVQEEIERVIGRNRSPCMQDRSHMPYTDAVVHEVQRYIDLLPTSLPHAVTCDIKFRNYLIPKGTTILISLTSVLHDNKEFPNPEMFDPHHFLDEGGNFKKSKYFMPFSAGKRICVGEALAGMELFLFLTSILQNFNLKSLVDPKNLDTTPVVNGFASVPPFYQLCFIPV
# Sequence of Cytochrome P450 2C19 (P33261 whole entry): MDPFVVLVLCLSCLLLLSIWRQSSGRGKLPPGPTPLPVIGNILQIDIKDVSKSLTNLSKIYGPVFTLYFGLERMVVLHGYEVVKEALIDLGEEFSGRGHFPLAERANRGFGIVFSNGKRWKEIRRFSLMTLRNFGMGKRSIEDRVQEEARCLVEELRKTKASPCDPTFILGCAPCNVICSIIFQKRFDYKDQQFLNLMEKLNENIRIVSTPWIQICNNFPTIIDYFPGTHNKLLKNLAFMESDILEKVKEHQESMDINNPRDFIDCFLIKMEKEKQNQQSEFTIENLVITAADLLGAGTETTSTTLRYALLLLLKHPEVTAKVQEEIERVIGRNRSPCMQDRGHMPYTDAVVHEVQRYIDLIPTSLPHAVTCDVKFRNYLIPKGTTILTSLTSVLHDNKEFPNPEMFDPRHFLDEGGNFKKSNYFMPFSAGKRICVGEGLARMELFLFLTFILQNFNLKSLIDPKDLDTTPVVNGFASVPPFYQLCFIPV
# Sequence of Voltage-gated inwardly rectifying potassium channel KCNH2 (Q12809 whole entry): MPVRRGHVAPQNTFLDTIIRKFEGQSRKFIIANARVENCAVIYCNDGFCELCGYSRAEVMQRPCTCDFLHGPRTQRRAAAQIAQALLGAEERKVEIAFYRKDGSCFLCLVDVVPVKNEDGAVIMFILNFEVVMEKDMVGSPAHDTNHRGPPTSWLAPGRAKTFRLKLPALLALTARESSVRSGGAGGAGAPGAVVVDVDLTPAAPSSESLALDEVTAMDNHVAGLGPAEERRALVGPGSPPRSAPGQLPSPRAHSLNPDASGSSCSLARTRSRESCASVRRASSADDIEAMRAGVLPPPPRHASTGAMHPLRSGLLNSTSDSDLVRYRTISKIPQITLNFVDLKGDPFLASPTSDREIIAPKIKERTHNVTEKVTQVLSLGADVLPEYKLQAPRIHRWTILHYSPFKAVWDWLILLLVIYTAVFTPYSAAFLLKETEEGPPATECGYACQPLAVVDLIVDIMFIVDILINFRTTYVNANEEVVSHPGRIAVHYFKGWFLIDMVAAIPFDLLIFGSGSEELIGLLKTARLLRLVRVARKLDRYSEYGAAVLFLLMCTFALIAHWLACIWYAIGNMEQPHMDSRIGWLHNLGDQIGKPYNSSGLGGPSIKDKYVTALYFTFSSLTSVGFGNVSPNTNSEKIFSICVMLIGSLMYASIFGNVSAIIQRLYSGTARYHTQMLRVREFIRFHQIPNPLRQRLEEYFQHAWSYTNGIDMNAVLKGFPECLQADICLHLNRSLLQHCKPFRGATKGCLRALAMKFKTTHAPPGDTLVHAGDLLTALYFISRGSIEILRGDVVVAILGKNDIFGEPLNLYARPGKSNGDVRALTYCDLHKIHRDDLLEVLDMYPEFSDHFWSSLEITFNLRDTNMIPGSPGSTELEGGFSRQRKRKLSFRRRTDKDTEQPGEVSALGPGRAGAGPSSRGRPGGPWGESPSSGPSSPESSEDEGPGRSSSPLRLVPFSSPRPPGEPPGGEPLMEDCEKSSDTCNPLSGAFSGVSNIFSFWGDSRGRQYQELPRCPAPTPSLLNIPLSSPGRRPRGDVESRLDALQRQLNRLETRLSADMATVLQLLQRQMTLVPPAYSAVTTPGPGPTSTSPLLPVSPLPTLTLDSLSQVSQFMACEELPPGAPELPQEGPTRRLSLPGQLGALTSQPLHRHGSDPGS
# Sequence of Cytochrome P450 3A4 (P08684 whole entry): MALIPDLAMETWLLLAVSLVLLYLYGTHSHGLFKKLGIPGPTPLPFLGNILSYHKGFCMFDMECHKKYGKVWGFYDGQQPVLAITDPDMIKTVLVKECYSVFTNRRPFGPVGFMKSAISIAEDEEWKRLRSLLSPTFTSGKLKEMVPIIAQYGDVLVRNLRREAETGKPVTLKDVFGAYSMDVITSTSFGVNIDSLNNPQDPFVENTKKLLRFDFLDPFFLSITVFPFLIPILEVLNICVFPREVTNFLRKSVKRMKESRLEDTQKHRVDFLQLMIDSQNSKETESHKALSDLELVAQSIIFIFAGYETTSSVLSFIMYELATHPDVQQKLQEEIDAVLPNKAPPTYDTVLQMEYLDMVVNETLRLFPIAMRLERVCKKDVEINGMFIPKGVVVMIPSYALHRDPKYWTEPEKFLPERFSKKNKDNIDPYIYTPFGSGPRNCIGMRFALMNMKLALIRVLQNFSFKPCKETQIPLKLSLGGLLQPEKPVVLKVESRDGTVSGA
smiles,measurement,setting,value
Cn1c(-c2ccccn2)c(C2CCCC2)c2ccc(C(=O)NC3(C(=O)Nc4ccc(/C=C/C(=O)O)cc4)CCC3)cc21 [BILB-1941],fold change (FC),Hepatitis C virus [1],3
same,logD,[2],3.3
same,CC50,[3],93 µM
same,IC50,[4],0.06 µM
same,IC50,[5],0.067 µM
same,fraction unbound,[6],0.008
same,pKa,[7],4.5
same,IC50,Cytochrome P450 2D6,> 30 µM
same,IC50,Cytochrome P450 1A2,13 µM
same,bioavailability,[8],70%
same,AUC,[9],23 µM·h
same,Papp A→B,[10],11 ×10⁻⁶ cm/s
same,IC50,Cytochrome P450 2C9,3.5 µM
CCOc1cc(NC(=O)C2(NC(=O)c3ccc4c(C5CCCC5)c(-c5ncc(Cl)cn5)n(C)c4c3)CCC2)ccc1/C=C/C(=O)O,Activity,[11],Non-toxic
same,concentration at 2 h,[12],2.3 µM
same,inhibition (INH),[13],Not Active
same,AUC,[14],76 µM·h
same,MRT,[15],6.1 h
same,EC50,[16],0.013 µM
same,bioavailability,[17],29%
same,clearance,[18],2.6 mL/min/kg
same,Cmax,[19],6.3 µM
same,IC50,Cytochrome P450 2C19,> 30 µM
same,EC50,Hepatitis C virus [20],0.029 µM
same,half-life,[21],1.7 h
same,IC50,[22],70 µM
same,MRT,[23],8 h
same,fold change (FC),Hepatitis C virus [1],3.8
same,logD,[2],4.1
same,Cmax,[24],9.6 µM
same,CC50,[3],38 µM
same,Cmax,[25],8.1 µM
same,EC50,Hepatitis C virus [26],0.011 µM
same,AUC,[27],53 µM·h
same,MRT,[28],3.6 h
same,Vdss,Rhesus monkey [29],0.6 L/kg
same,IC50,[4],0.11 µM
same,Papp A→B,[30],13 ×10⁻⁶ cm/s
same,Kp at 6 h,[31],5
same,Activity,Salmonella typhimurium,Non-toxic
same,IC50,Cytochrome P450 3A4,> 30 µM
same,bioavailability,[32],19%
same,IC50,[5],0.084 µM
same,concentration at 1 h,[33],3.4 µM
same,fraction unbound,[6],0.004
same,pKa,[7],6.5
same,half-life,[34],2.4 h
same,CL,Rhesus monkey [35],3.6 mL/min/kg
same,t1/2,Rhesus monkey [36],3 h
same,IC50,Cytochrome P450 2D6,> 30 µM
same,half-life,[37],1.73 h
same,IC50,Cytochrome P450 1A2,> 30 µM
same,bioavailability,[8],72%
same,AUC,[9],19 µM·h
same,Activity,Canis familiaris,Non-toxic
same,Papp A→B,[10],13 ×10⁻⁶ cm/s
same,clearance,[38],1 mL/min/kg
same,half-life,[39],4.5 h
same,Vd,[40],0.38 L/kg
same,IC50,Cytochrome P450 2C9,13.5 µM
same,Vd,[41],0.38 L/kg
